Measured values reported in ChEMBL document CHEMBL1949589, “Hydrophilic pyrazine dyes as exogenous fluorescent tracer agents for real-time point-of-care measurement of glomerular filtration rate” (J Med Chem, 2011).

Experiments:
[1] = Plasma protein binding in rat at 20 uM after 1 hr by HPLC analysis; format: ADME, cell-free; details: read-out: PPB (converted)
Summary of the method: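 20 μM compound in rat plasma, 37 °C for 1 h. Free fraction separated by 30 kDa MWCO centrifugal ultrafiltration and quantified by HPLC with fluorescence detection against external calibration standards.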

[2] = Drug excretion in Sprague-Dawley rat urine after 6 hrs; format: ADME
Summary of the method: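 Test agent (1 mL, 2 mM in PBS) given by tail vein to conscious restrained rats in metabolic cages, urine collected at 2, 4 and 6 h with cage washes; or to rats anesthetized with Inactin 100 mg/kg ip, tracheotomized, kept on 37 °C pad, with bladder urine drawn at 6 h. Urine level by HPLC with fluorescence detection against external standards; %ID from mass balance; mean ± SEM, n=3-6.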

[3] = Terminal half life in Sprague-Dawley rat plasma […]; format: ADME, organism-based; details: read-out: beta t1/2
Summary of the method: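 Male Sprague Dawley rats (330-380 g), Inactin ip, tracheotomized, with femoral vein dosing and femoral artery sampling catheters. Dose was 1 mL of 2 mM agent; about 200 μL blood taken at 0-120 min (10 points). Plasma measured by HPLC with fluorescence detection against external standards. Terminal-phase half-life from two-compartment modeling; mean ± SEM, n=4-8.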

[4] = Stability of the compound assessed as drug degradation by HPLC analysis; format: physicochemical
Rattus norvegicus = assay: Plasma clearance in Sprague-Dawley rat in presence of 70 mg/kg probenecid administered 10 mins prior to compound treatment; details: in vivo
Mus musculus = species on record: Mus musculus; assay: Drug uptake in mouse bladder at 300 uL after 60 mins by real-time fluorescence analysis; details: in vivo, 1 h

fraction unbound at 1 h, 20 µM [1]	urinary excretion (% of injected dose) at 6 h [2]	half-life [3]	Stability [4]	CL (Rattus norvegicus)	Drug uptake (Mus musculus)	Structure (SMILES)
0.88						Nc1nc(C(=O)NCCO)c(N)nc1C(=O)NCCO
0.98	61 % ID					Nc1nc(C(=O)NCC(O)CO)c(N)nc1C(=O)NCC(O)CO (stereo not given)
1	82 % ID	36 min	Stable	Not Active		Nc1nc(C(=O)N[C@@H](CO)C(=O)O)c(N)nc1C(=O)N[C@@H](CO)C(=O)O
1	61 % ID					Nc1nc(C(=O)N[C@H](CC(=O)O)C(=O)O)c(N)nc1C(=O)N[C@H](CC(=O)O)C(=O)O
0.26						CCCNc1nc(C(=O)N[C@H](CO)C(=O)O)c(NCCC)nc1C(=O)N[C@H](CO)C(=O)O
0.85	25 % ID					NC(=O)c1nc(NC[C@H](O)CO)c(C(N)=O)nc1NC[C@H](O)CO
0.94	88 % ID	19 min	Stable	Active	Active	O=C(NCC(O)CO)c1nc(NC[C@H](O)CO)c(C(=O)NCC(O)CO)nc1NC[C@H](O)CO (stereo not given in full)
0.96	87 % ID					O=C(NCC(O)CO)c1nc(NC[C@@H](O)CO)c(C(=O)NCC(O)CO)nc1NC[C@@H](O)CO (stereo not given in full)
1	85 % ID	20 min	Stable	Active		O=C(N[C@H](CO)C(=O)O)c1nc(NC[C@H](O)CO)c(C(=O)N[C@H](CO)C(=O)O)nc1NC[C@H](O)CO
0.9	80 % ID	32 min		Active		CNC(=O)c1c(I)c(NC(C)=O)c(I)c(C(=O)O)c1I [IOTHALAMIC ACID]
1	90 % ID	29 min	Stable	Active		Nc1nc(C(=O)N[C@H](CO)C(=O)O)c(N)nc1C(=O)N[C@H](CO)C(=O)O [RELMAPIRAZIN]
